The species entered for test [1] is Canis familiaris. Put plainly: Intrinsic activity was measured on the dog carotid artery. In kind it is functional, Canis lupus familiaris.
Test [2] is filed under the species Canis familiaris. The test is described as follows: Apparent affinity was measured on the dog carotid artery. In kind it is functional, Canis lupus familiaris.
The species entered for test [3] is Cavia porcellus. The test is described as follows: Relative affinity compared to substance P was measured in guinea pig ileum. In kind it is functional. The procedure, abridged: (§1)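 Guinea pig ileum (animals 200-400 g, both sexes) from animals killed by stunning and exsanguination. Concentration-response curves built by consecutive additions of drug to the bath.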

The species named for test [4] is Cavia porcellus. The test is described as follows: Intrinsic activity was measured on the guinea pig ileum. It is filed as functional. The essentials: as §1
The species named for test [5] is Cavia porcellus. The test is described as follows: Apparent affinity was measured on the guinea pig ileum. It is filed as functional. The procedure, abridged:
as §1

The species entered for test [6] is Oryctolagus cuniculus. Put plainly: Intrinsic activity was measured on the rabbit mesenteric vein. In kind it is functional. The procedure, abridged:
(§2)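 Rabbit mesenteric vein from rabbits killed by stunning and exsanguination. Concentration-response curves built by consecutive drug additions to the bath fluid.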

Test [7] is filed under the species Oryctolagus cuniculus. The test is described as follows: Apparent affinity was measured on the rabbit mesenteric vein. It is filed as functional. The procedure, abridged: as §2
Test [8] is filed under the species Oryctolagus cuniculus. Put plainly: Relative affinity compared to substance P was measured in rabbit mesenteric vein. It is filed as functional. The essentials: as §2
Test [9] deals with Rattus norvegicus. The test is described as follows: Relative potency compared substance P - change in blood pressure in anesthetized rat. It is filed as functional. The essentials:
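Rats 200-250 g, anesthetized with urethane (1.4 g/kg, sc). Peptides injected into the jugular vein. Blood pressure recorded directly via a cannula in the right carotid artery with a mercury manometer on a kymograph-driven smoked drum.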

For test [10], the species on record is Canis familiaris. Put plainly: Relative affinity compared to substance P was measured in the dog carotid artery. It is filed as functional, Canis lupus familiaris.

In the case of `CSCC[C@H](NC(=O)[C@H](CC(C)C)NC(=O)CNC(=O)[C@H](Cc1ccccc1)NC(=O)[C@H](CC1CCCCC1)NC(=O)[C@H](CCC(N)=O)NC(=O)[C@H](CCC(N)=O)NC(=O)[C@@H]1CCCN1C(=O)[C@H](CCCCN)NC(=O)[C@@H]1CCCN1C(=O)[C@@H](N)CCCN=C(N)N)C(N)=O`, the Alphax10E is given as 1 in [1], 1 in test [4] and 0.8 in test [6]. The pD2 is 8.8 in test [2], 8.08 in test [5] and 6.66 in test [7]. The figures for the RA in test [3], in test [8] and in test [10] were 20, 13.2 and 6.4, respectively. The compound further registered an RP in test [9] of 21.

With `CC[C@H](C)[C@H](NC(=O)[C@H](Cc1ccccc1)NC(=O)[C@H](CCC(N)=O)NC(=O)[C@H](CCC(N)=O)NC(=O)[C@@H]1CCCN1C(=O)[C@H](CCCCN)NC(=O)[C@@H]1CCCN1C(=O)[C@@H](N)CCCN=C(N)N)C(=O)NCC(=O)N[C@@H](CC(C)C)C(=O)N[C@@H](CCSC)C(N)=O`, the RA in test [3] and in test [8] was 100 throughout. Besides, the Alphax10E in test [4] and in test [6] was 1 throughout. Also, the values for the pD2 in test [5] and in test [7] were 8.78 and 7.55, respectively. This compound also returned an RP in test [9] of 100.

With `CSCC[C@H](NC(=O)[C@H](CC(C)C)NC(=O)CNC(=O)[C@H](CC1CCCCC1)NC(=O)[C@H](Cc1ccccc1)NC(=O)[C@H](CCC(N)=O)NC(=O)[C@H](CCC(N)=O)NC(=O)[C@@H]1CCCN1C(=O)[C@H](CCCCN)NC(=O)[C@@H]1CCCN1C(=O)[C@@H](N)CCCN=C(N)N)C(N)=O`, the RA in test [3] and in test [8] was 100 in each case. Besides, the Alphax10E in [4] and in [6] was 1 in each case. Moreover, the pD2 in test [5] was determined as 8.78; in test [7], 7.55. In test [9], this compound had an RP of 100.

Turning to `CSCC[C@H](NC(=O)[C@H](CC(C)C)NC(=O)[C@@H](Cc1ccccc1)NC(=O)[C@@H](CC(C)C)NC(=O)[C@H](Cc1ccccc1)NC(=O)[C@H](CCC(N)=O)NC(=O)[C@H](CCC(N)=O)NC(=O)[C@@H]1CCCN1C(=O)[C@H](CCCCN)NC(=O)[C@@H]1CCCN1C(=O)[C@@H](N)CCCN=C(N)N)C(N)=O`, the Alphax10E in test [1] was determined as 1. The pD2 in test [2] was found to be 7.89; in test [5], 6.83. Besides, the RA in test [3] is listed as 1.2; in test [8] it was less than 0.01; in [10], 0.8. In addition, the RP in test [9] is listed as 1.3.

Regarding `CSCC[C@H](NC(=O)[C@H](CC(C)C)NC(=O)CNC(=O)[C@@H](Cc1c[nH]c2ccccc12)NC(=O)[C@H](Cc1ccccc1)NC(=O)[C@H](CCC(N)=O)NC(=O)[C@H](CCC(N)=O)NC(=O)[C@@H]1CCCN1C(=O)[C@H](CCCCN)NC(=O)[C@@H]1CCCN1C(=O)[C@@H](N)CCCN=C(N)N)C(N)=O`, the Alphax10E in [1] and in test [4] was 1 throughout. In addition, the results for the pD2 in test [2], in test [5] and in test [7] were 7.12, 6.68 and 4.92, respectively. For the same compound, the RA in test [3] is given as 0.8; in test [8], 0.3; in test [10], 0.2. The RP in test [9] amounted to 0.8.

In the case of `COc1ccc(C[C@H](NC(=O)[C@H](CCC(N)=O)NC(=O)[C@H](CCC(N)=O)NC(=O)[C@@H]2CCCN2C(=O)[C@H](CCCCN)NC(=O)[C@@H]2CCCN2C(=O)[C@@H](N)CCCN=C(N)N)C(=O)N[C@@H](Cc2ccccc2)C(=O)NCC(=O)N[C@@H](CC(C)C)C(=O)N[C@@H](CCSC)C(N)=O)cc1`, the values for the RA in test [3] and in [8] were 31 and 20.5, respectively. Also, the Alphax10E in [4] is 1; in test [6], 0.8. Besides, the pD2 worked out at 8.27 in test [5] and 6.87 in test [7]. In [9], the RP worked out at 31.

With `CSCC[C@H](NC(=O)[C@H](CC(C)C)NC(=O)CNC(=O)[C@H](Cc1ccccc1)NC(=O)[C@H](CC(C)C)NC(=O)[C@H](CCC(N)=O)NC(=O)[C@H](CCC(N)=O)NC(=O)[C@@H]1CCCN1C(=O)[C@H](CCCCN)NC(=O)[C@@H]1CCCN1C(=O)[C@@H](N)CCCN=C(N)N)C(N)=O`, the Alphax10E in test [1] and in test [4] was 1 throughout. Further, the pD2 came out at 7.64 in [2], 7.15 in test [5] and 5.66 in test [7]. The RA is on record as 2.3 in test [3], 1.3 in [8] and 0.4 in test [10]. Further, the RP in test [9] was 0.8.

With `COc1ccc(C[C@H](NC(=O)[C@H](Cc2ccccc2)NC(=O)[C@H](CCC(N)=O)NC(=O)[C@H](CCC(N)=O)NC(=O)[C@@H]2CCCN2C(=O)[C@H](CCCCN)NC(=O)[C@@H]2CCCN2C(=O)[C@@H](N)CCCN=C(N)N)C(=O)NCC(=O)N[C@@H](CC(C)C)C(=O)N[C@@H](CCSC)C(N)=O)cc1`, the Alphax10E in test [1], in [4] and in test [6] was 1 each time. The pD2 in test [2] was 9.98; in test [5], 8.78; in test [7], 7.55. For the same compound, the figures for the RA in test [3], in test [8] and in [10] were 100, 100 and 95, respectively. Further, in test [9], the RP came to 100.

For the compound `CSCC[C@H](NC(=O)[C@H](CC(C)C)NC(=O)[C@@H](CC(C)C)NC(=O)[C@H](Cc1ccccc1)NC(=O)[C@H](Cc1ccccc1)NC(=O)[C@H](CCC(N)=O)NC(=O)[C@H](CCC(N)=O)NC(=O)[C@@H]1CCCN1C(=O)[C@H](CCCCN)NC(=O)[C@@H]1CCCN1C(=O)[C@@H](N)CCCN=C(N)N)C(N)=O`, the Alphax10E in [1] and in test [4] was 1 throughout. In addition, the pD2 in test [2] is reported as 7.49; in test [5], 7.21; in test [7], 5.11. For the same compound, the RA in [3] was 2.7; in test [8], 0.4; in test [10], 0.3. In addition, in test [9], the RP is recorded as 0.7.

Regarding `CSCC[C@H](NC(=O)[C@H](CC(C)C)NC(=O)CNC(=O)[C@H](Cc1ccccc1)NC(=O)[C@H](Cc1c[nH]c2ccccc12)NC(=O)[C@H](CCC(N)=O)NC(=O)[C@H](CCC(N)=O)NC(=O)[C@@H]1CCCN1C(=O)[C@H](CCCCN)NC(=O)[C@@H]1CCCN1C(=O)[C@@H](N)CCCN=C(N)N)C(N)=O`, the Alphax10E in test [1] and in [4] was 1 throughout. The pD2 in [2] was found to be 9.56; in [5] it was 8.38; in test [7] it was 6.55. Moreover, the RA is recorded as 39.7 in test [3], 10 in test [8] and 37.1 in test [10]. This compound also yielded an RP in [9] of 51.

In test [1], `CSCC[C@H](NC(=O)[C@H](Cc1ccccc1)NC(=O)CNC(=O)[C@@H](C)NC(=O)[C@H](Cc1ccccc1)NC(=O)[C@H](CCC(N)=O)NC(=O)[C@H](CCC(N)=O)NC(=O)[C@@H]1CCCN1C(=O)[C@H](CCCCN)NC(=O)[C@@H]1CCCN1C(=O)[C@@H](N)CCCN=C(N)N)C(N)=O` showed an Alphax10E of 1. In addition, the values for the pD2 in test [2] and in [5] were 8.15 and 4.73, respectively. The RA was less than 0.01 in [3], less than 0.1 in test [8] and 1.4 in test [10]. This compound returned an RP in [9] of 0.09.

As for `CSCC[C@H](NC(=O)[C@H](CC(C)C)NC(=O)CNC(=O)[C@H](Cc1ccccc1)NC(=O)[C@@H](Cc1c[nH]c2ccccc12)NC(=O)[C@H](CCC(N)=O)NC(=O)[C@H](CCC(N)=O)NC(=O)[C@@H]1CCCN1C(=O)[C@H](CCCCN)NC(=O)[C@@H]1CCCN1C(=O)[C@@H](N)CCCN=C(N)N)C(N)=O`, the Alphax10E in test [1] and in test [4] was 1 throughout. In addition, the pD2 in test [2] was 7.33; in [5] it was 5.9. The RA in test [3] is 0.2; in test [8], less than 0.1; in test [10] it was 0.2. For the same compound, the RP in test [9] was 0.2.

As to `CSCC[C@H](NC(=O)[C@H](CC(C)C)NC(=O)CNC(=O)[C@H](CC(C)C)NC(=O)[C@H](Cc1ccccc1)NC(=O)[C@H](CCC(N)=O)NC(=O)[C@H](CCC(N)=O)NC(=O)[C@@H]1CCCN1C(=O)[C@H](CCCCN)NC(=O)[C@@H]1CCCN1C(=O)[C@@H](N)CCCN=C(N)N)C(N)=O`, the figures for the Alphax10E in [1], in test [4] and in [6] were 1, 1 and 0.8, respectively. The pD2 in [2] was 9.81; in test [5] it was 8.61; in test [7] it was 6.92. For the same compound, the RA in [3] was determined as 68; in [8] it was 23.6; in [10], 64. The same compound registered an RP in [9] of 70.

In turn, H-RPKPQQFGGFM-NH2 had an Alphax10E in test [1] of 1. Besides, the pD2 is listed as 7.33 in test [2] and 5.31 in [5]. Moreover, the results for the RA in [3], in [8] and in test [10] were less than 0.1, less than 0.1 and 0.2, respectively. The RP in [9] is listed as 0.07.

On to H-RPKPQQLLGLM-NH2, for which the Alphax10E in [1] was found to be 1. For the same compound, the pD2 in test [2] was 6.38; in test [5] it was 5.29. Moreover, the RA in test [3] is less than 0.1; in [8], less than 0.01; in test [10], less than 0.1. Further, the RP in test [9] is 0.2.
